Source: ChEMBL document CHEMBL3588757, “Structure-based design, synthesis and biological testing of piperazine-linked bis-epipodophyllotoxin etoposide analogs” (Bioorg Med Chem, 2015)

Columns and labels:
Format in all cases: functional
OVCAR-8 [1] = test: Cytotoxicity against human OVCAR8 cells assessed as cell growth at 50 uM by SRB assay; settings: read-out: Activity
[2] = Cytotoxicity against human Hs578T cells assessed as cell growth at 5 uM by SRB assay; settings: Hs-578T, read-out: Activity
In short: (§1)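 Measured in the NCI-60 human tumour cell line panel using five-dose testing. Growth was recorded at each dose for each cell line, and a GI50 was derived for each line.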

MOLT-4 [3] = test: Cytotoxicity against human MOLT4 cells assessed as cell growth at 0.5 uM by SRB assay; settings: read-out: Activity
MDA-MB-435 = test: Cytotoxicity against human MDA-MB-435 cells assessed as cell growth at 0.5 uM by SRB assay; settings: read-out: Activity
COLO 205 [4] = test: Cytotoxicity against human COLO205 cells assessed as cell growth at 50 uM by SRB assay; settings: read-out: Activity
LOX IMVI = test: Cytotoxicity against human LOXIMVI cells assessed as cell growth at 0.5 uM by SRB assay; settings: read-out: Activity
CCRF-CEM [5] = test: Cytotoxicity against human CCRF-CEM cells by SRB assay
SK-MEL-2 [6] = test: Cytotoxicity against human SK-MEL-2 cells assessed as cell growth at 50 uM by SRB assay; settings: read-out: Activity
786-0 = test: Cytotoxicity against human 786-0 cells assessed as cell growth at 5 uM by SRB assay; settings: read-out: Activity
TK-10 = test: Cytotoxicity against human TK10 cells assessed as cell growth at 50 uM by SRB assay; settings: read-out: Activity
SF-539 = test: Cytotoxicity against human SF539 cells assessed as cell growth at 5 uM by SRB assay; settings: read-out: Activity
COLO 205 [7] = test: Cytotoxicity against human COLO205 cells assessed as cell growth at 0.005 uM by SRB assay; settings: read-out: Activity
UACC-62 = test: Cytotoxicity against human UACC62 cells assessed as cell growth at 0.05 uM by SRB assay; settings: read-out: Activity
NCI-H522 [8] = test: Cytotoxicity against human NCI-H522 cells assessed as cell growth at 0.005 uM by SRB assay; settings: read-out: Activity
DU-145 = test: Cytotoxicity against human DU145 cells assessed as cell growth at 0.5 uM by SRB assay; settings: read-out: Activity; in short: as §1
OVCAR-5 = test: Cytotoxicity against human OVCAR5 cells by SRB assay
In short: (§2)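 NCI-60 panel screen; 5-dose testing giving GI50 per cell line, plus a single 10 µM one-dose test. Method details not given beyond the NCI screen.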

HCT-15 = test: Cytotoxicity against human HCT15 cells assessed as cell growth at 5 uM by SRB assay; settings: read-out: Activity; in short: as §1
HCT-116 = test: Cytotoxicity against human HCT116 cells assessed as cell growth at 5 uM by SRB assay; settings: read-out: Activity; in short: as §1
HL-60(TB) = test: Cytotoxicity against human HL-60(TB) cells assessed as cell growth at 5 uM by SRB assay; settings: read-out: Activity; in short: as §1
NCI-H460 = test: Cytotoxicity against human NCI-H460 cells assessed as cell growth at 5 uM by SRB assay; settings: read-out: Activity
CCRF-CEM [9] = test: Cytotoxicity against human CCRF-CEM cells assessed as cell growth at 0.5 uM by SRB assay; settings: read-out: Activity
HOP-62 = test: Cytotoxicity against human HOP62 cells by SRB assay; in short: as §1
MOLT-4 [10] = test: Cytotoxicity against human MOLT4 cells assessed as cell growth at 0.05 uM by SRB assay; settings: read-out: Activity
UO-31 = test: Cytotoxicity against human UO31 cells assessed as cell growth at 5 uM by SRB assay; settings: read-out: Activity
A498 [11] = test: Cytotoxicity against human A498 cells assessed as cell growth at 50 uM by SRB assay; settings: read-out: Activity
NCI-H522 [12] = test: Cytotoxicity against human NCI-H522 cells assessed as cell growth at 0.5 uM by SRB assay; settings: read-out: Activity
KM12 = test: Cytotoxicity against human KM12 cells assessed as cell growth at 0.005 uM by SRB assay; settings: read-out: Activity
SF-268 [13] = test: Cytotoxicity against human SF268 cells assessed as cell growth at 0.5 uM by SRB assay; settings: read-out: Activity
T47D [14] = test: Cytotoxicity against human T47D cells by SRB assay; in short: as §2
T47D [15] = test: Cytotoxicity against human T47D cells assessed as cell growth at 0.005 uM by SRB assay; settings: read-out: Activity
[16] = Cytotoxicity against human Hs578T cells by SRB assay; settings: Hs-578T; in short: as §1
U-251 = test: Cytotoxicity against human U251 cells assessed as cell growth at 0.005 uM by SRB assay; settings: read-out: Activity
MDA-MB-231 = test: Cytotoxicity against human MDA-MB-231/ATCC cells assessed as cell growth at 50 uM by SRB assay; settings: read-out: Activity
OVCAR-8 [17] = test: Cytotoxicity against human OVCAR8 cells by SRB assay; in short: as §2
A498 [18] = test: Cytotoxicity against human A498 cells assessed as cell growth at 0.5 uM by SRB assay; settings: read-out: Activity
SF-268 [19] = test: Cytotoxicity against human SF268 cells assessed as cell growth at 0.05 uM by SRB assay; settings: read-out: Activity
SK-MEL-28 = test: Cytotoxicity against human SK-MEL-28 cells assessed as cell growth at 0.005 uM by SRB assay; settings: read-out: Activity
[20] = Cytotoxicity against human Hs578T cells assessed as cell growth at 0.005 uM by SRB assay; settings: Hs-578T, read-out: Activity; in short: as §1
OVCAR-3 = test: Cytotoxicity against human OVCAR3 cells assessed as cell growth at 5 uM by SRB assay; settings: read-out: Activity
OVCAR-8 [21] = test: Cytotoxicity against human OVCAR8 cells assessed as cell growth at 0.5 uM by SRB assay; settings: read-out: Activity
SW-620 = test: Cytotoxicity against human SW620 cells assessed as cell growth at 5 uM by SRB assay; settings: read-out: Activity
[22] = Cytotoxicity against human Hs578T cells assessed as cell growth at 0.5 uM by SRB assay; settings: Hs-578T, read-out: Activity; in short: as §1
SK-OV-3 = test: Cytotoxicity against human SKOV3 cells assessed as cell growth at 0.5 uM by SRB assay; settings: read-out: Activity
SK-MEL-2 [23] = test: Cytotoxicity against human SK-MEL-2 cells assessed as cell growth at 0.005 uM by SRB assay; settings: read-out: Activity
[24] = read-out: LC50 (the source's name)
[25] = read-out: pLC50 (the source's name) (converted)

COc1cc([C@@H]2c3cc4c(cc3[C@@H](NC(=O)CN3CCN(CCCCCCCCCCN5CCN(CC(=O)N[C@@H]6c7cc8c(cc7[C@@H](c7cc(OC)c(O)c(OC)c7)[C@H]7C(=O)OC[C@@H]76)OCO8)CC5)CC3)[C@H]3COC(=O)[C@H]23)OCO4)cc(OC)c1O
growth at 50 µM (OVCAR-8 [1]): -19% | growth at 5 µM [2]: 41% | growth at 0.5 µM (MOLT-4 [3]): 37% | growth at 0.5 µM (MDA-MB-435): 39% | growth at 50 µM (COLO 205 [4]): -35% | growth at 0.5 µM (LOX IMVI): 21% | GI50 (CCRF-CEM [5]; read-out: GI50): 80.9 nM | CC50 (CCRF-CEM [5]; [24]): > 50000 nM | GI50 (CCRF-CEM [5]; read-out: pGI50 (converted)): 81.3 nM | CC50 (CCRF-CEM [5]; [25]): > 50100 nM | growth at 50 µM (SK-MEL-2 [6]): -59% | growth at 5 µM (786-0): -13% | growth at 50 µM (TK-10): -98% | growth at 5 µM (SF-539): -88% | growth at 0.005 µM (COLO 205 [7]): 90% | growth at 0.05 µM (UACC-62): 90% | growth at 0.005 µM (NCI-H522 [8]): 97% | growth at 0.5 µM (DU-145): 22% | GI50 (OVCAR-5; read-out: GI50): 830 nM | CC50 (OVCAR-5; [24]): 19500 nM | TGI (OVCAR-5; read-out: TGI): 5650 nM | GI50 (OVCAR-5; read-out: pGI50 (converted)): 832 nM | CC50 (OVCAR-5; [25]): 19500 nM | TGI (OVCAR-5; read-out: pTGI (converted)): 5620 nM | growth at 5 µM (HCT-15): -69% | growth at 5 µM (HCT-116): -15% | growth at 5 µM (HL-60(TB)): -44% | growth at 5 µM (NCI-H460): 33% | growth at 0.5 µM (CCRF-CEM [9]): 4% | GI50 (HOP-62; read-out: GI50): 43.8 nM | TGI (HOP-62; read-out: TGI): 863 nM | GI50 (HOP-62; read-out: pGI50 (converted)): 43.6 nM | TGI (HOP-62; read-out: pTGI (converted)): 871 nM | growth at 0.05 µM (MOLT-4 [10]): 67% | growth at 5 µM (UO-31): -13% | growth at 50 µM (A498 [11]): -97% | growth at 0.5 µM (NCI-H522 [12]): 14% | growth at 0.005 µM (KM12): 97% | growth at 0.5 µM (SF-268 [13]): 49% | GI50 (T47D [14]; read-out: GI50): 463 nM | CC50 (T47D [14]; [24]): > 50000 nM | TGI (T47D [14]; read-out: TGI): 9740 nM | GI50 (T47D [14]; read-out: pGI50 (converted)): 468 nM | CC50 (T47D [14]; [25]): > 50100 nM | TGI (T47D [14]; read-out: pTGI (converted)): 9770 nM | growth at 0.005 µM (T47D [15]): 94% | GI50 ([16]; read-out: GI50): 2800 nM | CC50 [16, 24]: > 50000 nM | TGI ([16]; read-out: TGI): 22200 nM | GI50 ([16]; read-out: pGI50 (converted)): 2820 nM | CC50 [16, 25]: > 50100 nM | TGI ([16]; read-out: pTGI (converted)): 22400 nM | growth at 0.005 µM (U-251): 85% | growth at 50 µM (MDA-MB-231): -54% | GI50 (OVCAR-8 [17]; read-out: GI50): 514 nM | CC50 (OVCAR-8 [17]; [24]): > 50000 nM | TGI (OVCAR-8 [17]; read-out: TGI): 2200 nM | GI50 (OVCAR-8 [17]; read-out: pGI50 (converted)): 513 nM | CC50 (OVCAR-8 [17]; [25]): > 50100 nM | TGI (OVCAR-8 [17]; read-out: pTGI (converted)): 2190 nM | growth at 0.5 µM (A498 [18]): 51% | growth at 0.05 µM (SF-268 [19]): 77% | growth at 0.005 µM (SK-MEL-28): 96% | growth at 0.005 µM [20]: 94% | growth at 5 µM (OVCAR-3): 40% | growth at 0.5 µM (OVCAR-8 [21]): 51% | growth at 5 µM (SW-620): -63% | growth at 0.5 µM [22]: 77% | growth at 0.5 µM (SK-OV-3): 52% | growth at 0.005 µM (SK-MEL-2 [23]): 99%
